PKA-R1A activ – PKA-R1A complex activation | P00514+P68181 | PKA-R1A dissociation, Cy5-IP20 fluorescence polarization; scaled: DMSO 0%, 113 µM cGMP 100% | activation, % at 11.4 µM | 0.083% of 340,000 active;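 active = percent activation above the mean of all tested compounds plus 3 SD, cut at about 19% in these data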;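 also: higher means more PKAc released from R1A so a rise in polarization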
Rpn11 inh – inhibitors of human proteasome Rpn11; calls only at 20 µM; human 26S proteasome, Ub4-pepOG fluorescence polarization; 20S core pre-blocked with epoxomicin; 0.59% of 360,000 active; O00487;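 active = inhibition at 20 µM, scaled to each plate's controls, above about 33%, limit read from the data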
CSN inh – blocks human CSN-mediated cullin deneddylation; Q92905; Purified CSN, SCF-Nedd8-OG deneddylation, fluorescence polarization; inhibition, % at 12.5 µM; 0.38% of 360,000 active; AID 651999;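 active = pattern-corrected inhibition above about 35%, with an unprinted fluorescence ratio check between 0.5 and 1.5, limit read from the data, passing the limit was not always enough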
Target sequence (Q92905 whole entry, looked up, one chain of several): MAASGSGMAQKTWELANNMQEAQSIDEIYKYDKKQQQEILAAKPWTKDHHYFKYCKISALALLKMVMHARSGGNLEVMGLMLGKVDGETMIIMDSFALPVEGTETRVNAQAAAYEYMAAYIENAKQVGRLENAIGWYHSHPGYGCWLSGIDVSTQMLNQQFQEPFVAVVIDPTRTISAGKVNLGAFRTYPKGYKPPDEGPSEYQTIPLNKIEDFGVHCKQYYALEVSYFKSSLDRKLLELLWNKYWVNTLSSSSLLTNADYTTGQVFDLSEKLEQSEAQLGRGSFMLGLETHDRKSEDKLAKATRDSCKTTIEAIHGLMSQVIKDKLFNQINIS
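assay system = purified human Csn5 enzyme expressed in HEK293T cells | amount = 0.24 nM enzyme | buffer or medium = Tris/NaCl/DTT buffer, pH 7.5 | reagent = 10 nM SCFSkp2-Nedd8OG | compound = one concentration, 12.5 µM, 0.25% DMSO | times = 90 min reaction at room temperature | signal = FP | read-out basis = % inhibition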
PKA-R2B act – PKA-R2B complex activation; PKA-R2B holoenzyme dissociation, Cy5-IP20 fluorescence polarization; R2B truncated from residue 108, S112A mutant; 0% DMSO only, 100% 113 µM cGMP; activation, % at 11.4 µM; 0.079% of 340,000 active; AID 504700;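 active = activation above a cutoff set at the mean over all compounds plus 3 SD, cut at about 18% in these data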;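 also: higher means more holoenzyme dissociation and a rise in polarization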
TPT1 inhibitor – blocks Candida albicans tRNA 2'-phosphotransferase; recombinant caTPT1, FP RNA substrate dephosphorylation; inhibition, % at 5 µM; 0.81% of 300,000 active; AID 1962;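 active = inhibition above the mean of all tested compounds plus 3 SD, set per screening campaign, cut at about 24% in these data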
HNF4A DNA FP – change in binding of human HNF4 alpha to DNA | HNF4a-FITC DNA binding, fluorescence polarization, 1 h | AID 1224865 | activity change, % at 10 µM | P41235 | 0.3% of 360,000 active; in the data active = activity change above about 30%, passing the limit was not always enough
A number is an active result; - = inactive; . = no result shown; + = active, no number. Shown are actives, neighbours in structure and some others; about 1.6% of the full set was active somewhere.

SMILES	PKA-R1A activ	Rpn11 inh	CSN inh	PKA-R2B act	TPT1 inhibitor	HNF4A DNA FP
O=C(COc1ccc(/C=N/NC(=O)c2ccc(O)cc2)cc1)Nc1cccc([N+](=O)[O-])c1	-	-	59	-	-	-
Cc1cc(Cl)ccc1NC(=O)CSc1nnc(Cc2cccs2)n1Cc1ccco1	-	-	-	-	-	42
CCOC(=O)COc1ccc(Br)cc1/C=C/c1[nH]c(=O)[nH]c(=O)c1[N+](=O)[O-]	-	-	38.7	-	-	-
O=C(Nc1ccc2nn(-c3ccccc3)nc2c1)c1ccc2c(c1)OCCO2	-	-	-	-	-	-
O=C(Nc1cccc(-c2nc3ncccc3o2)c1)c1sc2ccccc2c1Cl	-	-	-	-	-	43
CCOC(=O)c1ccc(NC(=O)Nc2ccc3c4c(cccc24)C(=O)N3CC)cc1	-	.	-	-	-	68
Cc1cccn2c(=O)c3cc(C(=O)NC(C)C)c(=N)n(Cc4ccncc4)c3nc12	-	-	-	-	-	51.6
COc1ccc(Cn2nnnc2C(c2ccccc2Cl)N2CCC(C(N)=O)CC2)cc1 (stereo unspecified)	-	-	-	-	-	-
CCOC(=O)/C=c1\s/c(=C\c2ccc3cc(OC)ccc3c2)c(=O)n1CC(=O)NCc1ccc2c(c1)OCO2	-	.	59.8	-	-	-
Cc1cc(N)ccc1N1CCCC1	-	+	-	-	-	-
COc1ccc2nnc(-c3ccc(C(F)(F)F)cc3)n2n1	-	-	-	-	-	-
COC(=O)c1ccc(C)c(NC(=O)CCSc2ccc(Cl)cc2)c1	-	-	-	-	-	95
COc1ccc(NC(=O)C2CCCN2C(=O)NC2CCCCC2)c(OC)c1 (stereo unspecified)	-	-	-	-	-	-
O=C(COc1ccc2c(-c3ccccc3)cc(=O)oc2c1)NCC(O)c1ccccc1 (stereo unspecified)	-	-	-	-	-	-
COC(=O)c1ccc(-c2ccco2)n1Cc1ccccc1Cl	-	-	49	-	-	-
CCCN(CC(=O)Nc1ccccc1C)C(=O)c1ccc(COc2ccccc2)cc1	-	-	-	-	-	-
CCN(C(=O)CSc1nc(C)c(C)c(C)n1)C1CCS(=O)(=O)C1 (stereo unspecified)	-	-	-	-	.	-
CCc1ccc(NC(=S)Nc2cccc3cnccc23)cc1	-	-	38.2	-	-	-
CC(C)n1c(O)c(N=Nc2ccc(Cl)nn2)c2ccccc21	-	.	44	-	-	-
O=c1c2ccccc2c(/C=N/n2cnnc2)c(O)n1-c1ccccc1	-	-	-	-	-	-
CN(C)S(=O)(=O)c1ccc(N2CCCC2)c(C(=O)NNC(=O)COc2cccc(F)c2)c1	-	-	-	-	.	-
CC(C)OCCCNc1nc(Cl)nc2c1cnn2C	-	-	-	-	.	-
COc1cccc(=O)c2c(C)n(CC(=O)c3ccccc3)c(C)c12	-	-	-	-	30	-
CCOc1ccc(CN(C(=O)c2ccccn2)c2ccc(OC)c(Cl)c2)cc1	-	-	-	-	-	-
Clc1nnc2ccc(-c3ccccc3)nn12	-	-	54	-	-	-
SMILES	PKA-R1A activ	Rpn11 inh	CSN inh	PKA-R2B act	TPT1 inhibitor	HNF4A DNA FP
COc1cc(C2C(C#N)=C(N)Oc3c2oc(CO)cc3=O)ccc1OC(C)C (stereo unspecified)	-	-	-	-	-	-
Cc1cc(N)ccc1-n1c(C)ccc1C	-	-	-	-	-	-
Cc1nnc2c3ccccc3c(-c3ccc(O)cc3)nn12	-	-	-	-	-	-
COc1ccc(-c2nc3cc(NC(=O)Cc4ccc(OC)c(OC)c4)ccc3o2)cc1	-	-	42.7	-	-	-
Cc1c(OC(C)C(=O)NCCN2CCOCC2)ccc2c3c(c(=O)oc12)CCCC3 (stereo unspecified)	-	-	41	-	-	-
N#CC(C(=O)NCCc1ccccc1)c1nc2ccccc2nc1N1CCOCC1 (stereo unspecified)	-	.	39	-	-	-
CCN(CC(=O)Nc1ccc(OC)cc1)CC(=O)N1CC(=O)Nc2ccccc21	-	-	-	-	.	-
COc1ccc(S(=O)(=O)NCc2cccnc2)cc1Br	-	-	-	-	-	129
CCCCCCSc1ccc(-c2nc3ccc(C)cn3c2NC2CCCCC2)cc1	-	-	-	-	-	-
CC[C@]12c3[nH]c4ccc(Cl)cc4c3CCN1C(=O)[C@@H](CC(=O)NCCN1CCOCC1)C[C@@H]2C(=O)N1CCN(C(=O)c2ccco2)CC1	-	-	95	-	.	-
COc1cccc(N2CCN(S(=O)(=O)c3cc4c(cc3Cl)NC(=O)CO4)CC2)c1	-	-	-	-	-	-
Cc1[nH][nH]c(=O)c1C=Nc1ccc(C(F)(F)F)cc1	-	-	-	-	-	-
CCC(=O)N/N=C/c1ccc(-c2ccc([N+](=O)[O-])cc2)o1	-	-	-	-	-	-
CC(Sc1ccccc1)C(=O)NCCc1ccccc1 (stereo unspecified)	-	-	50	-	-	-
COc1ccc(OC)c(/C=N/NC(=O)C(O)c2ccccc2)c1 (stereo unspecified)	-	-	-	-	-	-
CCOC(=O)c1c(C)[nH]c(C(=O)OCC(=O)N(CC)c2c(N)n(Cc3ccccc3)c(=O)[nH]c2=O)c1C	-	-	-	-	.	-
CCOC(=O)c1c(N)n(C2CC(C)(C)NC(C)(C)C2)c2nc3ccccc3nc12	-	-	-	-	-	-
O=C(COc1ccc(Cl)cc1Cl)Nc1c(-c2cccs2)nc2ccccn12	-	-	-	-	-	-
CC1(C(=O)NS(=O)(=O)c2cccc(C#N)c2)CCN1C(=O)CCc1ccccc1 (stereo unspecified)	.	-	-	.	.	-
Cc1cccc(C)c1NC(=O)C(c1ccc(-c2ccccc2)cc1)n1c(=O)c(-c2ccco2)nc2ccccc21 (stereo unspecified)	.	.	44	.	.	-
CCOC(=O)c1c(NC(=O)CC2Nc3ccccc3NC2=O)sc(C)c1C (stereo unspecified)	-	-	-	-	-	52.5
Cc1ccc(NC(=O)CS(=O)CC(=O)NCCCc2ccccc2)cc1Cl (stereo unspecified)	-	-	-	-	-	-
O=C(Nc1cccc(-c2nc3ncccc3o2)c1)c1sc2cc(Cl)ccc2c1Cl	-	+	-	-	-	176
O=C(C[C@H]1C[C@H](C(=O)N2CCCCC2)[C@@]2(CCc3ccccc3)c3[nH]c4ccc(Cl)cc4c3CCN2C1=O)NCc1cccc(C(F)(F)F)c1	-	-	-	-	.	-

Screening data: PubChem, several laboratories
